This is an account of results in ChEMBL document CHEMBL1140058, “Synthesis of new sulfonyl pyrrolidine derivatives as matrix metalloproteinase inhibitors” (Bioorg Med Chem, 2008).

Each structure is given as a SMILES string.

A word on the IC50: it is the concentration that gives 50% inhibition. A lower IC50 goes with greater potency.

Assay [1] deals with 72 kDa type IV collagenase (Homo sapiens, UniProt P08253). Kind of assay: Inhibition of MMP2 by microtiter plate fluorimetric assay. The settings on record: in the assay text read “spectrophotometric” for “fluorimetric”. In a few lines:
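Enzyme and compound preincubated 30 min at 37 °C in 50 mM sodium borate buffer, pH 8.5. Substrate was added for a further 60 min at 37 °C, then 0.03% picrylsulfonic acid for 20 min at room temperature. Absorbance was read at 450 nm. The no-compound well was taken as 100% and the enzyme-only well as blank. Inhibition % = (OD100% − ODcompound)/(OD100% − ODblank) × 100.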

In assay [2] the target is Aminopeptidase N (Homo sapiens, UniProt P15144). Kind of assay: Inhibition of APN by spectrophotometric assay. In a few lines: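 Enzyme and compound preincubated 30 min at 37 °C in 50 mM sodium phosphate buffer, pH 7.2. L-leucine p-nitroanilide substrate was then added for a further 60 min at 37 °C, and absorbance was read at 405 nm. The no-compound well was taken as 100% and the enzyme-only well as blank. Inhibition % = (OD100% − ODcompound)/(OD100% − ODblank) × 100.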
Chain of Aminopeptidase N (P15144 whole entry): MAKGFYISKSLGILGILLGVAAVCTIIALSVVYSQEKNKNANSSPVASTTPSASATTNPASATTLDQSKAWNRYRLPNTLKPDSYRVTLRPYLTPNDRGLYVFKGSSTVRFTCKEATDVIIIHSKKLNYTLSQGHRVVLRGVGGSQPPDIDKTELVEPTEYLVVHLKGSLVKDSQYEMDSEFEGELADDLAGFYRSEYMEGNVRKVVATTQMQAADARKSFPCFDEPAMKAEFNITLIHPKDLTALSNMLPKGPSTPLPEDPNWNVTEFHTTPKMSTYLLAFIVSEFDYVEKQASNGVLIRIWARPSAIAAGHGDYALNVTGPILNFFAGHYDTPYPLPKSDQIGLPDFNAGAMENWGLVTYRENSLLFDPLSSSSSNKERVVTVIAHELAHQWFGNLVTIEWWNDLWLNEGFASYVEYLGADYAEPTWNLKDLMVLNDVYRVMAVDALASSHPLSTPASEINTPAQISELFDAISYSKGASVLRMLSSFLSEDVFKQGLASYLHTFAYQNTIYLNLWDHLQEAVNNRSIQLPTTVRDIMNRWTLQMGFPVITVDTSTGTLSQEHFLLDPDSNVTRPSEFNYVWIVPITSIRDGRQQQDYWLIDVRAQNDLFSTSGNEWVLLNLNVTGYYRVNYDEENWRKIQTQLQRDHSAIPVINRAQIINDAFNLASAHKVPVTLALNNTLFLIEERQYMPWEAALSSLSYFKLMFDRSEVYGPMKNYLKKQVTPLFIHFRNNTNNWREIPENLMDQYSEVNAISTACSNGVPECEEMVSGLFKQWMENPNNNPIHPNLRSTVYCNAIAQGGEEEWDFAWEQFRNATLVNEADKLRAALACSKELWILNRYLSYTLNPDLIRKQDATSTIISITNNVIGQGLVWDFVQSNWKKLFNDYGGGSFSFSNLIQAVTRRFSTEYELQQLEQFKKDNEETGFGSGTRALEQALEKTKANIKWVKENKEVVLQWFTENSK

Chain of 72 kDa type IV collagenase (P08253 whole entry): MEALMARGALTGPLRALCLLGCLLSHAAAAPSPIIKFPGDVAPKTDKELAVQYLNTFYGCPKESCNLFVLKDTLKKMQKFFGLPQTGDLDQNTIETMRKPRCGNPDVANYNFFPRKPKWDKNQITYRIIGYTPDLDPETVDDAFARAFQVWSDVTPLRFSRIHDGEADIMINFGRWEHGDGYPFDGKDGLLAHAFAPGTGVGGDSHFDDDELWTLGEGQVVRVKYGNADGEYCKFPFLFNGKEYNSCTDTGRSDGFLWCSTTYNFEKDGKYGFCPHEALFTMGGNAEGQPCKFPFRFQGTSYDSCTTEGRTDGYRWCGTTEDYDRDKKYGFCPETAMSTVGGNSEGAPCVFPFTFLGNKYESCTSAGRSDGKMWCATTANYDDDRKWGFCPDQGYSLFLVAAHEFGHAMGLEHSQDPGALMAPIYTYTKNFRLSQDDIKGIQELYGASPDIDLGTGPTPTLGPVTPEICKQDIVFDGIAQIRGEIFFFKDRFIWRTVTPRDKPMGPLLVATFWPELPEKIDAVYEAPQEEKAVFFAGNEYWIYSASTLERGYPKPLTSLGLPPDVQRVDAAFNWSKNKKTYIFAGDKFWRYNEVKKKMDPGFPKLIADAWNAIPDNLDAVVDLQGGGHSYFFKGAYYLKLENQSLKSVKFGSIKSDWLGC

For `CS(=O)(=O)N1C[C@H](O)C[C@H]1C(=O)NO`, the IC50 in assay [1] was 0.02 µM; in assay [2], 26.3 µM.

As for `COC(=O)[C@@H]1C[C@@H](OC(=O)c2ccccc2)CN1S(=O)(=O)c1ccc(C)cc1`, the IC50 in assay [1] stood at 3.2 µM; in assay [2], 24.8 µM.

Turning to `COC(=O)[C@@H]1C[C@@H](OC(=O)c2ccc(Cl)cc2)CN1S(=O)(=O)c1ccc(C)cc1`, the IC50 in assay [1] was 2.2 µM; in assay [2], 51.2 µM.

Take `COC(=O)[C@@H]1C[C@@H](OC(=O)/C=C/c2ccccc2)CN1S(=O)(=O)c1ccccc1`: the figures for the IC50 in assay [1] and in assay [2] were 0.09 µM and 135 µM, respectively.

For `COC(=O)[C@@H]1C[C@@H](OC(=O)/C=C/c2ccccc2)CN1S(=O)(=O)c1ccc(C)cc1`, the results for the IC50 in assay [1] and in assay [2] were 0.04 µM and 169 µM, respectively.

Take `COC(=O)[C@@H]1C[C@@H](OC(=O)/C=C/c2ccccc2)CN1S(C)(=O)=O`: the IC50 in assay [1] was determined as 0.5 µM; in assay [2], 114 µM.

For `COC(=O)[C@@H]1C[C@@H](OC(=O)c2ccc(Cl)cc2)CN1S(=O)(=O)c1ccccc1`, the figures for the IC50 in assay [1] and in assay [2] were 2.7 µM and 36.4 µM, respectively.

Take `COC(=O)[C@@H]1C[C@@H](OS(=O)(=O)c2ccc(C)cc2)CN1S(=O)(=O)c1ccccc1`: the IC50 is 0.04 µM in assay [1] and 61.3 µM in assay [2].

For `COC(=O)[C@@H]1C[C@@H](OS(C)(=O)=O)CN1S(=O)(=O)c1ccccc1`, the IC50 in assay [1] came out at 1.3 µM; in assay [2], 39.5 µM.

Take `COC(=O)[C@@H]1C[C@@H](OS(=O)(=O)c2ccccc2)CN1S(=O)(=O)c1ccc(C)cc1`: the results for the IC50 in assay [1] and in assay [2] were 0.05 µM and 74.6 µM, respectively.

Consider `COC(=O)[C@@H]1C[C@@H](OS(C)(=O)=O)CN1S(=O)(=O)c1ccc(C)cc1`, for which the IC50 in assay [1] came out at 0.2 µM; in assay [2], 41.4 µM.

In the case of `COC(=O)[C@@H]1C[C@@H](OS(=O)(=O)c2ccc(C)cc2)CN1S(C)(=O)=O`, the figures for the IC50 in assay [1] and in assay [2] were 0.2 µM and 68.9 µM, respectively.

For `O=C(NO)[C@@H]1C[C@@H](O)CN1S(=O)(=O)c1ccccc1`, the IC50 in assay [1] came out at 0.004 µM; in assay [2], 33.5 µM.

As to `COC(=O)[C@@H]1C[C@@H](OC(=O)c2ccc(Cl)cc2)CN1S(C)(=O)=O`, the figures for the IC50 in assay [1] and in assay [2] were 1.5 µM and 47.5 µM, respectively.

With `COC(=O)[C@@H]1C[C@@H](OS(=O)(=O)c2ccccc2)CN1S(C)(=O)=O`, the results for the IC50 in assay [1] and in assay [2] were 0.7 µM and 28.4 µM, respectively.

In the case of `COC(=O)[C@@H]1C[C@@H](OS(=O)(=O)c2ccccc2)CN1S(=O)(=O)c1ccccc1`, the IC50 in assay [1] is 0.01 µM; in assay [2], 47.3 µM.

For the molecule `COC(=O)[C@@H]1C[C@@H](OS(=O)(=O)c2ccc(C)cc2)CN1S(=O)(=O)c1ccc(C)cc1`, the IC50 in assay [1] is 0.007 µM; in assay [2] it was 101 µM.

Consider `COC(=O)[C@@H]1C[C@@H](OC(=O)c2ccccc2)CN1S(C)(=O)=O`, for which the results for the IC50 in assay [1] and in assay [2] were 5.2 µM and 53.6 µM, respectively.

With `COC(=O)[C@@H]1C[C@@H](OC(=O)c2ccccc2)CN1S(=O)(=O)c1ccccc1`, the values for the IC50 in assay [1] and in assay [2] were 3.5 µM and 43.8 µM, respectively.

Regarding `Cc1ccc(S(=O)(=O)N2C[C@H](O)C[C@H]2C(=O)NO)cc1`, the IC50 in assay [1] was determined as 0.002 µM; in assay [2] it was 21.7 µM.

For `COC(=O)[C@@H]1C[C@@H](OS(C)(=O)=O)CN1S(C)(=O)=O`, the figures for the IC50 in assay [1] and in assay [2] were 8.9 µM and 31.6 µM, respectively.
